INS promoter act – TRM-6 insulin promoter activation; AID 1296; TRM-6 cells, insulin promoter eGFP reporter, imaging; plate-scaled: unstimulated 0, stimulated control 100; actives 0.81% (n = 130,000); activation, % at 2 µM;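 active = activation at 2 µM above a set limit, confirmed on inspection of the cell images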;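 also: share of cells whose green reporter signal exceeds an intensity cutoff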
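System – human fetal islet-derived TRM-6 cells with tamoxifen-inducible insulin promoter–eGFP reporter · Amount – 1,000 cells per well · Schedule – overnight tamoxifen, then two-day compound incubation at 37 °C · Detection – high-content imaging of fixed cells with Hoechst nuclear stain · Read-out – percent cells above green-intensity threshold, converted to percent activation versus plate controls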
Of the large screens only hits and unclear results are named; the others gave an inactive call. This is one part of a sample in which hits are shown more often than they occur.

Cc1cccc(OCCOc2ccc(/C=N/NC(=O)Cc3nnc(N)s3)cc2)c1	none
Cc1c(-c2ccc(F)cc2)[n+](=O)c2c(n1[O-])CCCCC2	none
Cc1cc2nc(CSc3ccc(Cl)cc3)cc(=O)n2[nH]1	none
O=[N+]([O-])c1ccc(Oc2cccc(F)c2)c2ccncc12	none
Cc1ccc(NN2C(=O)C=C(c3ccc(Cl)cc3)C2=O)cc1	none
COc1ccccc1CC(=O)Nc1cccc2c1CCCC2	none
O=C(CSCc1ccccc1)N1CCN(c2ccccc2)CC1	none
CCc1ccc(N2C(=O)CC(N3CCC(C(=O)OC)CC3)C2=O)cc1 (centres undefined)	INS promoter act 543
Cc1cc(NC(=O)c2ccc(Cl)cc2)no1	none
CC(C)OCCCNC(=O)c1ccccc1Oc1ccccc1	none
CC1(C)C(=O)C2(CCCCC2)C(=O)OC1c1ccc(O)cc1 (centres undefined)	none
Cc1ccc(NC(=O)CCSCCC(=O)Nc2ccc(C)c(C)c2)cc1C	none
CCc1ccc(NC(=S)NCC2CCCN2CC)cc1 (centres undefined)	none
Cc1ccc(/C=C(\C#N)c2nc3ccccc3[nH]2)s1	none
O=C1N/C(=N\c2ccccn2)SC1Cc1ccc(Cl)cc1 (centres undefined)	INS promoter act 450
O=S(=O)(NCC1CCCO1)c1ccc(S(=O)(=O)N2CCCC2)cc1 (centres undefined)	none
CCn1ccc(C(=O)Nc2c(C)nn(Cc3c(F)c(F)c(F)c(F)c3F)c2C)n1	INS promoter act 364
Cc1ccccc1Nc1ncccc1C(=O)N1CCOCC1	none
CCN1C(=O)CC(C(=O)OC)=C1C	none
Cn1nnnc1SCSc1nnnn1C	INS promoter act 625
CN(C)c1ccc(NC(=O)COC(=O)CCC(=O)c2ccc(F)cc2)cc1	none
O=C(CSc1ncnc2c1cnn2CCO)Nc1cccc(C(F)(F)F)c1	none
Cn1nnnc1SCC(=O)c1cccs1	none
Cc1cc(C)c(NC(=O)Cc2ccc(-n3cccc3)cc2)c(C)c1	none
CC(OC(=O)CCc1nc2ccccc2[nH]c1=O)c1ccccc1 (centres undefined)	INS promoter act 471.4
Nc1c(N(C(=O)Nc2ccc(Cl)c(Cl)c2)C2CCCC2)c(=O)[nH]c(=O)n1Cc1ccccc1	none
C/C(=N\N1CCN(C)CC1)c1ccc(OC(F)F)cc1	none
CCc1ccc(/C=C2\Oc3cc(OC(=O)N4CCOCC4)ccc3C2=O)cc1	none
Cc1nn(CC(=O)O)c(=O)c2ccccc12	none
CCCCN1C(=O)C(CC(=O)NCC)SC1=Nc1ccccc1 (centres undefined)	INS promoter act 450
N#Cc1sc2nc(-c3cccs3)cc(-c3ccccc3)c2c1N	none
S=C(NC1CCCC1)N1CCN(c2ccc(Cl)cc2)CC1	none
O=C(c1ccccc1-c1ccccc1)N1CCCC1	INS promoter act 520
CCCCc1nnc(SCCSc2nnc(CCCC)n2N)n1N	none
COCCNC(=O)Cn1c(=O)n(CCCCCC(=O)NCc2ccc3c(c2)OCO3)c(=O)c2sccc21	none
O=C(Oc1ccccc1C(=O)Nc1ccccc1)c1ccccc1Br	none
CCOC(=O)C(CC)Sc1ncnc2nc[nH]c12 (centres undefined)	none
CCNc1nc(NCC)nc(N(C)N)n1	none
CC(=O)N[C@@H](C)C(=O)OC(C)C(=O)Nc1cccc([N+](=O)[O-])c1 (some centres undefined)	INS promoter act 392
CCOC(=O)N1CCN(c2cc(=O)n(-c3ccc(C)cc3)c(=O)[nH]2)CC1	none
COC(=O)c1c(C)oc2ccc(NS(=O)(=O)c3cc(OC)ccc3OC)cc12	none
CCNC(=O)NC(=O)C(C)OC(=O)C1CCN(S(=O)(=O)c2ccc(C)c(C)c2)CC1 (centres undefined)	none
Cc1cccc(N2CCN(C(=O)Cc3ccc(Br)cc3)CC2)c1C	none
CCOc1ccc(OCCN2C(=O)NC(Cc3c[nH]c4ccccc34)C2=O)cc1 (centres undefined)	INS promoter act 533
CCOC(=O)Cc1csc(NC(=O)C(C)(C)CC)n1	none
Cc1cc(NC(=O)c2ccc(S(=O)(=O)N(C)C)cc2)no1	none
O=C(Cn1nc(C(F)(F)F)c2c1CCC2)Nc1ccccc1C(F)(F)F	INS promoter act 600
O=C(N1CCCCCC1)N1CCN(S(=O)(=O)N2CCCCC2)CC1	none
COc1ccc(S(=O)(=O)Nc2ccc(N(C)C(C)=O)cc2)cc1	INS promoter act 103
O=C(O)CC1SC(=Nc2ccccc2)N(c2ccccc2)C1=O (centres undefined)	none
O=C1CCC([N+](=O)[O-])C(c2ccccc2Cl)N1 (centres undefined)	INS promoter act 79
CS(=O)(=O)c1ccc(Cl)c(NC(=O)CCc2ccccc2)c1	none
Cc1nc2ccccn2c1C(=O)N=Nc1c(O)[nH]c2ccccc12	none
O=C(Cn1nc(C(F)(F)F)c2c1CCC2)NC1CCCCC1	none
CCNC(=O)c1ccccc1CCc1ccccc1	none
CCN(CC)C(=O)CSc1nnc(COc2cccc(C)c2)n1C	none
CC(=O)N(c1ccc(C(C)C)cc1)C1C=CS(=O)(=O)C1 (centres undefined)	none
CCOc1ccccc1NC1=C(Cl)C(=O)N(c2ccc(OC)cc2)C1=O	none
CN(C)CCCOC(=O)c1ccccc1	none
C=CCNc1nc(Cl)nc(Nc2ccc(OCC)cc2)n1	none
Cc1ccc(SC(C)C(=O)Nc2ccccc2C(=O)N2CCOCC2)cc1 (centres undefined)	INS promoter act 83
COc1ccc(CN2CCn3ncc(C(=O)Nc4cc(C)cc(C)c4)c3C2=O)cc1	none
Cc1ccc(C(=O)NCCSC(C)(C)C)cc1[N+](=O)[O-]	none
CC(C)C(c1nnnn1C1CCCCC1)N1CCN(c2ncccn2)CC1 (centres undefined)	none
COc1ccc(C(=O)Nc2nc(C)cs2)cc1S(=O)(=O)N1CCCC1	INS promoter act 221
Cc1nnc(SCC2CCCO2)n1-c1ccccc1 (centres undefined)	none
O=[N+]([O-])c1ccc(N=Cc2ccc(Br)c([N+](=O)[O-])c2)cc1	none
C[N+]1(CCC(=O)c2ccccc2)CCCCC1	none
C=CCn1c(SCC(=O)Nc2ccc(C(=O)OC(C)C)cc2)nnc1-c1cccs1	none
CCN1CCN(c2nc3ccccc3nc2C(C#N)C(=O)OC2CCCCC2)CC1 (centres undefined)	none
Cc1ccc(NC(=O)N(Cc2nc3ccccc3c(=O)[nH]2)Cc2cccs2)cc1	none
CCOC(=O)C(C)Sc1ncnc2c1nnn2-c1ccc(F)cc1 (centres undefined)	none
COc1cc(C(C)=O)ccc1COc1ccc(C(=O)OC(C)C(=O)NC(N)=O)cc1OC (centres undefined)	none
COc1cccc(CSc2nc3cc4c(cc3cc2C)OCCO4)c1	none
Cc1cc(C)cc(N(CC(=O)N2CCOCC2)S(=O)(=O)c2ccccc2)c1	none
Cc1ccsc1C(=O)Nc1cccc(S(=O)(=O)N(C)C)c1	INS promoter act 431
Cc1ccccc1NC(=S)NCCc1ccc(S(N)(=O)=O)cc1	none
COc1ccc(N(CC(=O)NN=C2CCCCCCC2)S(=O)(=O)c2ccccc2)cc1	none
Cn1c(C(=O)OC(C(=O)NCc2ccco2)c2ccncc2)cc2sccc21 (centres undefined)	INS promoter act 633
S=C(Nc1cccc(Cl)c1)N1CCN(Cc2ccccc2)CC1	none
O=C(CCc1nc2ccccc2[nH]c1=O)OCC(=O)c1ccc(Cl)cc1	none
Cc1ccc(C(=O)COC(=O)CNC(=O)C(c2ccccc2)c2ccccc2)cc1[N+](=O)[O-]	none
COc1ccc(NC(=O)CN2c3cccc4cccc(c34)S2(=O)=O)cc1	none
C=CCn1c(SCc2ccccc2)nnc1-c1cccnc1	none
Cc1nn(Cc2c(F)c(F)c(F)c(F)c2F)c(C)c1NC(=O)c1c([N+](=O)[O-])c(C)nn1C	none
NC(=O)Nc1ccc(Oc2c(F)c(F)c(F)c(F)c2F)cc1	none
Cc1ccc(-c2nc3ccccc3c(=O)n2NC(=O)c2cccs2)cc1	none
